Data published in ChEMBL document CHEMBL1817561, “5a-Carba-β-D-glucopyranose derivatives as novel sodium-dependent glucose cotransporter 2 (SGLT2) inhibitors for the treatment of type 2 diabetes” (Bioorg Med Chem, 2011).
The source made the active and inactive calls. The rule behind the calls is not given here.

What was measured:
[1] = target: T1, Sodium/glucose cotransporter 2 (Homo sapiens, UniProt P31639); assay: Inhibition of human SGLT2 expressed in CHO cells assessed as [14C]AMG uptake after 45 mins; assay type: cell-based
T1 sequence (P31639 whole entry): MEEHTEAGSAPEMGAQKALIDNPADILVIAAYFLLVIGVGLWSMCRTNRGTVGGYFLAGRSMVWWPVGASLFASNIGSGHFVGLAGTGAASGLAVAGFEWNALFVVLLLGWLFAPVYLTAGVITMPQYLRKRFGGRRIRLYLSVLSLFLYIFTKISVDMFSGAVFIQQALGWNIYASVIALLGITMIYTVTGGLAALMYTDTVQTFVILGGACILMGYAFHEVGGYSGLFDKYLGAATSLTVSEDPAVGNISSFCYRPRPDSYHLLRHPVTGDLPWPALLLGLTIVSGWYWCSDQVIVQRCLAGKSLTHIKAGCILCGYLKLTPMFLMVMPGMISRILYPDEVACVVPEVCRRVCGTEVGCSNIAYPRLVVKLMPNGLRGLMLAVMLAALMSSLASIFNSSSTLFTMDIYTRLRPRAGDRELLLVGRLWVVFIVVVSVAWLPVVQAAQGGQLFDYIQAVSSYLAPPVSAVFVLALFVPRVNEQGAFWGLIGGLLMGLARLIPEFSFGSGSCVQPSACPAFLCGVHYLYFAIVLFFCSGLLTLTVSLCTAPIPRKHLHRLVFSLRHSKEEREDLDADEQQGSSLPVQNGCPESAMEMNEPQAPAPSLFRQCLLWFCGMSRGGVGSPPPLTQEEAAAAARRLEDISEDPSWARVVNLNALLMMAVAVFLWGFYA
Outline: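 Cells incubated 45 min in reaction buffer with compound plus 1 mM AMG containing [14C]AMG; uptake read as radioactivity in cell lysates. IC50 from four-parameter logistic curve fit; means of multiple independent experiments, with phlorizin and reference standard included in every run.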

[2] = tested on: Mus musculus; assay: Antidiabetic activity in db/db mouse assessed as reduction of blood glucose level at 100 mg/kg, po after 8 hrs by hexokinase method; assay type: functional, organism-based; set-up: dose 100 mg/kg
Outline: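 Male db/db mice on regular chow; single oral gavage dose of 100 mg/kg as homogeneous suspension in 0.5% carboxymethylcellulose sodium. Blood sampled before dosing and at 1, 2, 4, 6, 8, 10 and 24 h; glucose measured by hexokinase method.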

Structure (SMILES)	IC50 [1]	Activity [2]
CSc1ccc(Cc2ccccc2O[C@@H]2C[C@H](CO)[C@@H](O)[C@H](O)[C@H]2O)cc1	0.019 µM	–
OC[C@H]1C[C@@H](Oc2ccccc2Cc2ccc(C3CC3)cc2)[C@H](O)[C@@H](O)[C@@H]1O	0.011 µM	–
OC[C@H]1C[C@@H](Oc2ccccc2Cc2ccc(O)cc2)[C@H](O)[C@@H](O)[C@@H]1O	0.29 µM	–
COc1ccc(Cc2ccccc2O[C@@H]2O[C@H](CO)[C@@H](O)[C@H](O)[C@H]2O)cc1 [SERGLIFLOZIN A]	0.0048 µM	–
CC(C)c1ccc(Cc2ccccc2O[C@@H]2C[C@H](CO)[C@@H](O)[C@H](O)[C@H]2O)cc1	0.15 µM	–
CCOc1ccc(Cc2ccccc2O[C@@H]2C[C@H](CO)[C@@H](O)[C@H](O)[C@H]2O)cc1	0.11 µM	–
CCCc1ccc(Cc2ccccc2O[C@@H]2C[C@H](CO)[C@@H](O)[C@H](O)[C@H]2O)cc1	0.12 µM	–
OC[C@H]1C[C@@H](Oc2ccccc2Cc2ccccc2)[C@H](O)[C@@H](O)[C@@H]1O	0.69 µM	–
OC[C@H]1C[C@@H](Oc2ccccc2Cc2ccc(C(F)(F)F)cc2)[C@H](O)[C@@H](O)[C@@H]1O	0.12 µM	–
CCOC(=O)OC[C@H]1O[C@@H](Oc2ccccc2Cc2ccc(OC)cc2)[C@H](O)[C@@H](O)[C@@H]1O [SERGLIFLOZIN ETABONATE]	0.26 µM	Active

Further molecules by falling IC50 [1], results first:

IC50 [1]	Structure (SMILES)	Activity [2]
0.63 µM	OC[C@H]1C[C@@H](Oc2ccccc2Cc2ccc(F)cc2)[C@H](O)[C@@H](O)[C@@H]1O	–
0.15 µM	OC[C@H]1C[C@@H](Oc2ccccc2Cc2ccc(Cl)cc2)[C@H](O)[C@@H](O)[C@@H]1O	–
0.059 µM	Cc1ccc(Cc2ccccc2O[C@@H]2C[C@H](CO)[C@@H](O)[C@H](O)[C@H]2O)cc1	–
0.042 µM	COc1ccc(Cc2ccccc2O[C@@H]2C[C@H](CO)[C@@H](O)[C@H](O)[C@H]2O)cc1	Active
0.029 µM	C=Cc1ccc(Cc2ccccc2O[C@@H]2C[C@H](CO)[C@@H](O)[C@H](O)[C@H]2O)cc1	–
0.028 µM	CCc1ccc(Cc2ccccc2O[C@@H]2C[C@H](CO)[C@@H](O)[C@H](O)[C@H]2O)cc1	–
